# In ChEMBL document CHEMBL4229380, “Arylureas derived from colchicine: Enhancement of colchicine oncogene downregulation activity” (Eur J Med Chem, 2018):
# Legend:
# HT-29 [1] = experiment: Induction of apoptosis in human HT-29 cells assessed as necrotic cells at 0.5 nM after 48 hrs by Annexin V-FITC staining-based flow cytometric analysis (reference value: 2 +/- 6%); type: functional
# HT-29 [2] = experiment: Effect on c-MYC gene expression in human HT-29 cells assessed as c-MYC level at 0.5 nM after 48 hrs by RT-qPCR analysis; type: functional
# Procedure, shortened: (§1)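 HT-29 cells at 70–80% confluence were seeded at 1.5×10^5 per well and left 24 h, then treated 48 h, with DMSO as control. Total RNA was extracted and VEGF-A, c-Myc and hTERT were quantified by TaqMan qPCR, normalized to β-actin and to living cell number. Results are % expression versus control, at least three measurements.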
# HT-29 [3] = experiment: Effect on VEGF protein expression in human HT-29 cells assessed as secreted VEGF level in culture media at 0.5 nM after 48 hrs by ELISA
# HT-29 [4] = experiment: Induction of apoptosis in human HT-29 cells assessed as viable cells at 0.5 nM after 48 hrs by Annexin V-FITC staining-based flow cytometric analysis (reference value: 82 +/- 1%); type: functional; settings: HT-29, 48 h, read-out: Activity
# HT-29 [5] = experiment: Effect on c-MYC protein expression in human HT-29 cells assessed as c-MYC level at 0.5 nM after 48 hrs by ELISA; type: functional
# Procedure, shortened: (§2)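 HT-29 cells (1.5×10^5 per well, 24 h pre-culture) were treated 48 h and washed in PBS. They were lysed in Tris pH 7.4 buffer with detergents, phosphatase inhibitors, PMSF and protease inhibitors. Lysates were adjusted to 200 µg/mL protein (Bradford) and total c-Myc or VEGFR-2 was measured by sandwich ELISA kit. Values are % of DMSO control, ≥3 measurements.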
# HT-29 [6] = experiment: Induction of apoptosis in human HT-29 cells assessed as apoptotic cells at 0.5 nM after 48 hrs by Annexin V-FITC staining-based flow cytometric analysis (reference value: 13 +/- 3%); type: functional
# HT-29 [7] = experiment: Antiproliferative activity against human HT-29 cells after 2 days by MTT assay; type: functional, cell-based; settings: HT-29, 48 h
# Procedure, shortened: (§3)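 Cells (5×10^3 per well) in DMEM with 10% FBS, glucose, glutamine and antibiotics were exposed to serial dilutions (stocks in DMSO) for 2 days at 37 °C, 5% CO2. MTT was added for 3 h, formazan was dissolved in DMSO and absorbance read at 490 nm. Viability was taken as % of untreated cells. IC50 was read graphically from three independent experiments.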
# HeLa = experiment: Antiproliferative activity against human HeLa cells after 2 days by MTT assay; type: functional, cell-based; settings: 48 h; procedure, shortened: as §3
# HEK293 = experiment: Antiproliferative activity against human HEK293 cells after 2 days by MTT assay; type: cell-based; settings: HEK293, 48 h; procedure, shortened: as §3
# MCF7 = experiment: Antiproliferative activity against human MCF7 cells after 2 days by MTT assay; type: functional, cell-based; settings: MCF7, 48 h; procedure, shortened: as §3
# HT-29 [8] = experiment: Effect on VEGF gene expression in human HT-29 cells assessed as VEGF level at 0.5 nM after 48 hrs by RT-qPCR analysis; type: functional; procedure, shortened: as §1
# HT-29 [9] = experiment: Effect on hTERT gene expression in human HT-29 cells assessed as hTERT level at 0.5 nM after 48 hrs by RT-qPCR analysis; type: functional; procedure, shortened: as §1
# HT-29 [10] = experiment: Effect on VEGFR2 protein expression in human HT-29 cells assessed as VEGFR2 level at 0.5 nM after 48 hrs by ELISA; type: functional; procedure, shortened: as §2
# HT-29 [11] = experiment: Induction of apoptosis in human HT-29 cells assessed as viable cells at 500 nM after 48 hrs by Annexin V-FITC staining-based flow cytometric analysis (reference value: 82 +/- 1%); type: functional; settings: HT-29, 48 h, read-out: Activity
# HT-29 [12] = experiment: Induction of apoptosis in human HT-29 cells assessed as apoptotic cells at 500 nM after 48 hrs by Annexin V-FITC staining-based flow cytometric analysis (reference value: 13 +/- 3%); type: functional
# HT-29 [13] = experiment: Induction of apoptosis in human HT-29 cells assessed as necrotic cells at 500 nM after 48 hrs by Annexin V-FITC staining-based flow cytometric analysis (reference value: 2 +/- 6%); type: functional
# HT-29 [14] = experiment: Induction of apoptosis in human HT-29 cells assessed as necrotic cells at 1000 nM after 48 hrs by Annexin V-FITC staining-based flow cytometric analysis (reference value: 2 +/- 6%); type: functional
# HT-29 [15] = experiment: Induction of apoptosis in human HT-29 cells assessed as apoptotic cells at 1000 nM after 48 hrs by Annexin V-FITC staining-based flow cytometric analysis (reference value: 13 +/- 3%); type: functional
# HT-29 [16] = experiment: Induction of apoptosis in human HT-29 cells assessed as viable cells at 1000 nM after 48 hrs by Annexin V-FITC staining-based flow cytometric analysis (reference value: 82 +/- 1%); type: functional; settings: HT-29, 48 h, read-out: Activity
SMILES,Activity (HT-29 [1]),Activity (HT-29 [2]),Activity (HT-29 [3]),viability at 0.0005 µM (HT-29 [4]),Activity (HT-29 [5]),Activity (HT-29 [6]),IC50 (HT-29 [7]),IC50 (HeLa),IC50 (HEK293),IC50 (MCF7),Activity (HT-29 [8]),Activity (HT-29 [9]),Activity (HT-29 [10]),viability at 0.5 µM (HT-29 [11]),Activity (HT-29 [12]),Activity (HT-29 [13]),Activity (HT-29 [14]),Activity (HT-29 [15]),viability at 1 µM (HT-29 [16])
COc1cc2c(c(OC)c1OC)-c1ccc(OC)c(=O)cc1[C@@H](NC(=O)Nc1ccccc1Cl)CC2,1%,25%,34%,58%,51%,41%,0.8 nM,1.2 nM,0.7 nM,1.3 nM,30%,46%,38%,–,–,–,–,–,–
CCc1cccc(CC)c1NC(=O)N[C@H]1CCc2cc(OC)c(OC)c(OC)c2-c2ccc(OC)c(=O)cc21,–,–,–,–,–,–,838 nM,304 nM,801 nM,185 nM,–,–,–,67%,32%,1%,–,–,–
COc1ccccc1NC(=O)N[C@H]1CCc2cc(OC)c(OC)c(OC)c2-c2ccc(OC)c(=O)cc21,–,–,–,–,–,–,1200 nM,1400 nM,1200 nM,1200 nM,–,–,–,–,–,–,1%,44%,55%
